A selection: hits, their analogues and other compounds. The true share with any hit is near 2.4%.
HNF4A DNA FP = change in binding of human HNF4 alpha to DNA; P41235; HNF4a-FITC DNA binding, fluorescence polarization, 1 h; activity change, % at 10 µM; 360,000 compounds, 0.3% hits; in the data active means activity change above about 30%, passing the limit was not always enough
CSN deneddyl inh = blocks human CSN-mediated cullin deneddylation; Q92905; Purified CSN, SCF-Nedd8-OG deneddylation, fluorescence polarization; inhibition, % at 12.5 µM; 360,000 compounds, 0.38% hits; AID 651999;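 active means pattern-corrected inhibition above about 35%, with an unprinted fluorescence ratio check between 0.5 and 1.5, limit read from the data, passing the limit was not always enough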;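 further: 0% = enzyme with substrate and 100% = substrate without enzyme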
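Detection – fluorescence polarization · System – HEK293T-derived human Csn5 enzyme · Controls – substrate-only high control, full reaction low control · Timing – 90 min, room temperature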
Tb MetRS inh = Trypanosoma brucei MetRS inhibition | purified T. brucei MetRS, ATP depletion, Kinase-Glo luminescence | inhibition, % at 11.9 µM | 360,000 compounds, 0.4% hits;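 active means inhibition above a per-plate cutoff of the control wells' mean inhibition plus 3 SD, cut at about 5.5% in these data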;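 further: 0% = DMSO wells median and 100% = median of wells with control inhibitor compound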
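Material – parasite MetRS enzyme · Medium – HEPES-MgCl2-KCl buffer plus DTT, spermine, BSA, pyrophosphatase · Reagent – ATP, methionine and E. coli bulk tRNA substrates · Times – 15 min enzyme-compound preincubation, 2 h reaction, 10 min detection, 25 °C · Measured by – luminescence of leftover ATP · Evaluation – percent inhibition relative to median high and low control wells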
Rpn11 block = Rpn11 (human) deubiquitinase inhibition. O00487. human 26S proteasome, Ub4-pepOG fluorescence polarization; 20S core pre-blocked with epoxomicin. inhibition, % at 20 µM. 360,000 compounds, 0.59% hits;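 active means inhibition at 20 µM, scaled to each plate's controls, above about 33%, limit read from the data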
Neddylation inh = blocks human cullin neddylation | inhibition, % at 25 µM | P61081+Q13564 | 360,000 compounds, 0.58% hits | AID 651699 | TR-FRET cullin neddylation, biochemical; in the data active means inhibition above about 36%
PREPL inhibitor = inhibitors of human prolyl oligopeptidase-like enzyme PREPL; Q4J6C6; inhibition, % at 5.96 µM; 320,000 compounds, 0.68% hits; recombinant PREPL, fluorescence polarization activity-based probe; in the data active means inhibition above about 43%;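 further: 0% = enzyme with DMSO and 100% = wells lacking enzyme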
Target sequence (Q4J6C6 whole entry, looked up): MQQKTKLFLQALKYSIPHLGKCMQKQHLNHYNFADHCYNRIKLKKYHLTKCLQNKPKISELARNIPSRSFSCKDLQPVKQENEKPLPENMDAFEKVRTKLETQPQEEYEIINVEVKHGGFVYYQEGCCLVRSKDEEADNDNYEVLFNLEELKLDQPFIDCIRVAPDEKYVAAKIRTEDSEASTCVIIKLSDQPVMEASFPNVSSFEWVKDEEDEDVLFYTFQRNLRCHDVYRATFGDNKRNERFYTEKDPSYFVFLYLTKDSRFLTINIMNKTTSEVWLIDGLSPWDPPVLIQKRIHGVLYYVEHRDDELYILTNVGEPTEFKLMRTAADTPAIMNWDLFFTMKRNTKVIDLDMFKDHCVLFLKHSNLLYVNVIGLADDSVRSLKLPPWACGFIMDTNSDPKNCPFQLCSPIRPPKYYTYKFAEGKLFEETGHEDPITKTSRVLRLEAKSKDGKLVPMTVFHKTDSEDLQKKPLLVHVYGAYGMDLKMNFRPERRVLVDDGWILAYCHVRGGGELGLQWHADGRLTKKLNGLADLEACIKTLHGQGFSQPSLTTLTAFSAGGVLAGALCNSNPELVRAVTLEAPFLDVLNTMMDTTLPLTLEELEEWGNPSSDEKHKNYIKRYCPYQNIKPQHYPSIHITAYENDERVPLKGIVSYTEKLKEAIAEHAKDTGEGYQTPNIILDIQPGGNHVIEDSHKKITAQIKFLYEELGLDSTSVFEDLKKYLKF
HNF4A confirm = change in binding of human HNF4 alpha to DNA, retest; 210 compounds, 99% hits; activity change, % at 12.5 µM; shares compounds with HNF4A DNA FP; AID 1224897; HNF4A-FITC DNA binding, fluorescence polarization, 1 h; call rule not given here
The depositor's hits bear a star; · = no result shown; + = active, no number.

SMILES | HNF4A DNA FP | CSN deneddyl inh | Tb MetRS inh | Rpn11 block | Neddylation inh | PREPL inhibitor | HNF4A confirm
COc1ccc2c(-c3ccccc3)cc(SCC(N)=O)nc2c1 | 43* | 23 | -1 | · | -98 | -2 | 49*
S=C(Nc1ccc2nsnc2c1)NC1CCCCC1 | -5 | 9 | 1 | -8 | 35 | -3 | ·
COc1cccc([C@@H]2CC=C(C(=O)O)[C@H](c3ccccc3)N2S(=O)(=O)c2ccc(C)cc2)c1 | -2 | 103 | 0 | -1 | -5 | 2 | ·
Cc1ccc(Nc2nc(Cl)c(C=O)s2)cc1Cl | 44* | 25 | 0 | · | -50 | -11 | 44*
COc1ccc(-c2cc(C(=O)N3CCN(c4ccccn4)CC3)c3ccccc3n2)cc1 | 6 | 2 | -1 | 0 | 34 | 7 | ·
O=C(Nc1cccc(Cl)c1)c1nc[nH]c1C(=O)N1CCN(c2ccccc2)CC1 | 3 | -2 | 0 | 13 | 6 | 36 | ·
C#CCOCCOCCOCCNc1nc(N2CCN(C(=O)CCCCCCCCCCNC(=O)[C@H](CCCCN)n3cc(CCO)nn3)CC2)nc(N2CCN(C(=O)CCCCCCCCCCNC(=O)[C@H](CCCCN)n3cc(CCCC(=O)O)nn3)CC2)n1 | 48* | 6 | 0 | -15 | -12 | 28 | 66*
COc1ccc(OCCNc2cc(Cl)ccc2[N+](=O)[O-])cc1 | 51* | 47* | -1 | · | -18 | 8 | 67*
CC(CN1CCCCC1)NC(=O)c1scnc1-c1ccccc1 (stereo unspecified) | 3 | 0 | 0 | -9 | 3 | · | ·
O=C1NC[C@@H](CCCCN2C[C@H](Cc3ccc(O)cc3)N(CCc3ccc(O)cc3)C(=O)C2=O)N(Cc2ccccc2)C1=O | 1 | -4 | 0 | · | 0 | · | ·
O=[N+]([O-])c1ccc(-c2ccc(/C=N/Nc3nc(N4CCCC4)nc(N4CCCC4)n3)o2)cc1 | 33* | 28 | 0 | · | -14 | 13 | 35*
CCOC(=O)c1c(-c2ccc(C)cc2)csc1NC(=O)/C(C#N)=C/c1ccc(O)c(OC)c1 | 55* | 42* | 0 | · | 17 | · | 62*
CCOC(=O)c1c(C)c(C)n2c1NC(=O)C2 | 57* | 21 | -1 | · | 0 | · | 65*
Cc1cc(CNCCN(C)C)c(C)n1-c1cc(S(=O)(=O)N2CCOCC2)ccc1N1CCCC1 | 2 | -7 | 0 | 3 | 11 | · | ·
CCCCn1cnc2c(SCc3ccc(Br)cc3)nc(N)nc21 | -4 | -4 | 0 | 4 | -2 | · | ·
COc1cc(-c2cc(-c3ccc(N)cc3)[nH]c(=O)c2C#N)cc(OC)c1OC | 55* | 27 | 0 | · | 26 | 3 | 83*
CC1(C(=O)NS(=O)(=O)Cc2cccc(Cl)c2)CCN1C(=O)C/C=C/c1ccccc1 (stereo unspecified) | 4 | 2 | 0 | 1 | 1 | · | ·
CCN1/C(=N\N)c2cccc3cccc1c23 | 57* | 51* | 0 | · | 13 | -8 | 72*
CCCCNc1c(-c2cc3ccccc3o2)nc2nc(C)cc(C)n12 | 45* | 11 | -1 | · | 13 | · | 37*
C#CCOCCOCCOCCNc1nc(N2CCN(C(=O)[C@H](CCCCN)n3cc(CN)nn3)CC2)nc(N2CCN(C(=O)[C@H](CCC(=O)O)n3cc([C@@H](N)CCCCN)nn3)CC2)n1 | 92* | 100* | 0 | -2 | 27 | 13 | 123*
COC(=O)c1cc(C(=O)c2cc(F)ccc2O)cn2c(=O)c3c(C)c(C)sc3nc12 | 68* | 8 | 0 | 32 | 7 | 11 | 66*
CSc1nsc(/C=C/Nc2cccc(Cl)c2)c1C#N | 40* | 21 | 0 | 33 | -21 | 10 | 41*
CC1N(C)c2cc(NC(=O)c3ccco3)ccc2C1(C)C (stereo unspecified) | 52* | 102 | -1 | · | 17 | -226 | 41*
CCOC(=O)C1CCN(C(c2cc3c(C)ccc(C)c3[nH]c2=O)c2nnnn2C2CCCCC2)CC1 (stereo unspecified) | 7 | -1 | 0 | 19 | -9 | -10 | ·
CSc1nnc(C)c(/C=C/Nc2ccc(C)cc2)n1 | 53* | 28 | 1 | · | -15 | 21 | 88*
N#C/C(=C/c1ccc(-c2ccc([N+](=O)[O-])cc2)o1)c1nnc(N2CCOCC2)n1-c1ccccc1 | 48* | 16 | 0 | 27 | -41 | · | 38*
COc1ccc(C(CNC(=O)Nc2ccccc2)N2CCN(C)CC2)cc1 (stereo unspecified) | -1 | 2 | 0 | -1 | -2 | 3 | ·
O=C(N/N=C/c1coc2ccccc2c1=O)c1cc(Br)ccc1O | 46* | 27 | 0 | 19 | · | 4 | 35*
O=C(O)CC12CC3CC(C1)CC(n1ncc(N4CCC5(CC4)OCCO5)c(Cl)c1=O)(C3)C2 | -1 | 1 | 1 | 3 | -8 | 8 | ·
